For 39 compounds, Activity, ILS and Rm results are on record in ChEMBL document CHEMBL3244308, “Potential antitumor agents. 22. Latentiated congeners of the 4'-(9-acridinylamino)methanesulfonanilides” (J Med Chem, 1977).

Series [1] deals with Mus musculus. Nature of the series: Toxicity in ip dosed mouse assessed as optimum dose that providing maximum increase in life span administered qd for 1 to 5 days. The format is organism-based. The conditions noted are these: in vivo. An outline of the steps: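 Mice were C3H/DBA2 F1 hybrids weighing 18.5-22.5 g. L1210 cells (10^5) were implanted ip or sc above the right axilla. Daily ip treatment began 24 h later and continued for 5 days (dq 1-5), given in water or as a homogenized suspension in aqueous methylcellulose. The optimum dose (mg/kg/day) is the one giving maximum life-span increase (T/C% - 100). Groups were six mice; 50-day survivors were counted.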

The subject of series [2] is L1210. The series is described as follows: Antitumor activity against mouse L1210 cells intraperitoneally xenografted in ip dosed C3H/DBA2 F1 hybrid mouse assessed as increase in host lifespan administered daily for 5 days starting 24 hrs post-tumor implantation. Format: functional. An outline of the steps: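 10⁵ L1210 cells implanted ip into 18.5-22.5-g C3H/DBA2 F1 mice. Daily ip treatment for 5 days from 24 h after implant, as water-soluble salts (methanesulfonate or hydrochloride) or as homogenized suspensions in aqueous methylcellulose. Groups of six mice. Read-out is increase in life span (T/C% − 100) at the optimum dose (maximal life-span increase, mg/kg/day); 50-day survivors counted.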

The nature of series [3]: Lipophilic-hydrophilic balance, Rm of the compound by reversed-phase partition chromatography. Format: physicochemical.
For series [4], the system named is L1210. Nature of the series: Antitumor activity against mouse L1210 cells subcutaneously xenografted in ip dosed C3H/DBA2 F1 hybrid mouse assessed as increase in host lifespan administered daily for 5 days starting 24 hrs post-tumor implantation. Format: functional. An outline of the steps:
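10⁵ L1210 cells implanted sc above the right axilla into 18.5-22.5-g C3H/DBA2 F1 mice. Daily ip dosing for 5 days from 24 h after implant, as water-soluble salts or as homogenized suspensions in aqueous methylcellulose. Groups of six mice. Increase in life span (T/C% − 100) at the optimum dose (maximal life-span increase, mg/kg/day); 50-day survivors counted.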

SMILES strings stand for the structures.

Turning to `CCCCCC(=O)N(c1ccc(Nc2c3ccccc3nc3ccccc23)cc1)S(C)(=O)=O.Cl`, in series [1], the Activity came to 150 mg/kg. Moreover, the ILS (in general, the gain in survival time of treated over control animals, in per cent) in series [2] was 41%. For the same compound, the Rm in series [3] is 0.45.
Turning to `Br.CCCCCCC(=O)N(c1ccc(Nc2c3ccccc3nc3cc(NC(C)=O)ccc23)cc1)S(C)(=O)=O`, in series [1], the Activity was found to be 14 mg/kg. Also, the ILS in series [4] stood at 47%; in series [2], 71%. The compound also yielded a Rm in series [3] of 0.63.
`CCCCCCCC(=O)N(c1ccc(Nc2c3ccccc3nc3ccccc23)cc1)S(C)(=O)=O.Cl`: the Activity in series [1] came out at 400 mg/kg. Further, the ILS in series [2] is on record as 41%. In addition, the Rm in series [3] was 0.68.
Take `CCCN(C)/N=N/c1ccc2c(Nc3ccc(NS(C)(=O)=O)cc3)c3ccccc3nc2c1.CS(=O)(=O)O`: the Activity in series [1] amounted to 15 mg/kg. In addition, the increase in life span (ILS) in series [4] amounted to 27%; in series [2], 98%. This compound also returned a Rm in series [3] of 0.47.
Turning to `CCC(=O)N(c1ccc(Nc2c3ccccc3nc3c(C)cccc23)c(OC)c1)S(C)(=O)=O`, in series [1], the Activity was determined as 25 mg/kg. The increase in life span (ILS) in series [2] was 31%. In series [3], this compound came in with a Rm of 0.37.
As to `COc1cc(N(C(C)=O)S(C)(=O)=O)ccc1Nc1c2ccccc2nc2c(C)cccc12`, the Activity in series [1] came out at 7.5 mg/kg. In addition, the ILS in series [2] stood at 38%. The compound also had a Rm in series [3] of 0.24.
For `CCCCC(=O)N(c1ccc(Nc2c3ccccc3nc3ccccc23)cc1)S(C)(=O)=O.Cl`, the Activity in series [1] came to 400 mg/kg. The ILS in series [4] stood at 28%; in series [2], 68%. Further, the Rm in series [3] is reported as 0.34.
`CS(=O)(=O)Nc1ccc(Nc2c3ccccc3nc3cc(N)ccc23)cc1`: the Activity in series [1] was found to be 2.5 mg/kg. Also, the ILS in series [2] was 81%. Further, the Rm in series [3] is -0.17.
With `CCCC(=O)N(c1ccc(Nc2c3ccccc3nc3cc(NC(C)=O)ccc23)cc1)S(C)(=O)=O.Cl`, in series [1], the Activity is 50 mg/kg. The ILS is reported as 62% in series [4] and 98% in series [2]. In series [3], this compound yielded a Rm of 0.22.
On to `CCCCCCCC(=O)N(c1ccc(Nc2c3ccccc3nc3cc(N)ccc23)cc1)S(C)(=O)=O.Cl`, for which the Activity in series [1] came out at 2.5 mg/kg. For the same compound, the ILS in series [2] worked out at 119%. For the same compound, in series [3], the Rm came out at 0.57.
Consider `CCOC(=O)CCC(=O)N(c1ccc(Nc2c3ccccc3nc3c(C)cccc23)c(OC)c1)S(C)(=O)=O`, for which the Activity in series [1] amounted to 18 mg/kg. For the same compound, in series [2], the ILS is reported as 43%. For the same compound, the Rm in series [3] was found to be 0.62.
Turning to `COC(=O)N(c1ccc(Nc2c3ccccc3nc3ccccc23)cc1)S(C)(=O)=O.Cl`, the Activity in series [1] was 250 mg/kg. Moreover, the ILS in series [4] amounted to 36%; in series [2] it was 67%. This compound also showed a Rm in series [3] of 0.07.
On the same counts, the results for `CCCCCC(=O)N(c1ccc(Nc2c3ccccc3nc3cc([N+](=O)[O-])ccc23)cc1)S(C)(=O)=O` are 5 mg/kg, 39%, 57% and 0.41.
`CCCCCCC(=O)N(c1ccc(Nc2c3ccccc3nc3cc(N)ccc23)cc1)S(C)(=O)=O.Cl`: the Activity in series [1] worked out at 2 mg/kg. Further, the ILS in series [2] turned out to be 31%. This compound returned a Rm in series [3] of 0.51.
As to `CC(=O)Nc1ccc2c(Nc3ccc(N(C(=O)C(C)C)S(C)(=O)=O)cc3)c3ccccc3nc2c1.Cl`, in series [1], the Activity amounted to 50 mg/kg. Also, the ILS worked out at 57% in series [4] and 93% in series [2]. The Rm in series [3] came out at 0.29.
`CCCCCC(=O)N(c1ccc(Nc2c3ccccc3nc3cc(N)ccc23)cc1)S(C)(=O)=O.Cl`: the Activity in series [1] was 2 mg/kg. In addition, the increase in life span (ILS) in series [2] was 46%. For the same compound, in series [3], the Rm was 0.43.
Take `COc1cc(NS(C)(=O)=O)ccc1Nc1c2ccccc2nc2cc(/N=N/N(C)C)ccc12.Cl`: in series [1], the Activity was found to be 10 mg/kg. Further, the results for the ILS in series [4] and in series [2] were 34% and 141%, respectively. Besides, the Rm in series [3] was 0.38.
On the same counts, the results for `CC(=O)N(c1ccc(Nc2c3ccc([N+](=O)[O-])cc3nc3c(C)cccc23)cc1)S(C)(=O)=O` are 200 mg/kg, 188%, 217% and -0.03.
On to `CCCCC(=O)N(c1ccc(Nc2c3ccccc3nc3c(C)cccc23)c(OC)c1)S(C)(=O)=O`, for which the Activity in series [1] was 250 mg/kg. Further, the ILS in series [2] is 50%. For the same compound, the Rm in series [3] was determined as 0.66.
For the compound `CC(=O)N(c1ccc(Nc2c3ccccc3nc3cc(N)ccc23)cc1)S(C)(=O)=O.Cl`, the Activity in series [1] is 2 mg/kg. Further, the ILS in series [2] was 74%. In addition, the Rm in series [3] is -0.22.
On to `CCC(=O)N(c1ccc(Nc2c3ccc([N+](=O)[O-])cc3nc3c(C)cccc23)cc1)S(C)(=O)=O`, for which the Activity in series [1] came to 50 mg/kg. Moreover, the results for the ILS in series [4] and in series [2] were 27% and 81%, respectively. Further, the Rm in series [3] is listed as 0.2.
Consider `CCCCCC(=O)N(c1ccc(Nc2c3ccccc3nc3cc(NC(C)=O)ccc23)cc1)S(C)(=O)=O.Cl`, for which the Activity in series [1] turned out to be 42 mg/kg. The ILS in series [4] is 43%; in series [2] it was 81%. In addition, the Rm in series [3] is listed as 0.51.
On to `CC(=O)Nc1ccc2c(Nc3ccc(N(C(C)=O)S(C)(=O)=O)cc3)c3ccccc3nc2c1.Cl`, for which the Activity in series [1] came to 28 mg/kg. The ILS in series [4] came out at 43%; in series [2], 118%. Further, the Rm in series [3] is listed as -0.19.
The corresponding values for `CCCCCCCC(=O)N(c1ccc(Nc2c3ccccc3nc3cc([N+](=O)[O-])ccc23)cc1)S(C)(=O)=O` are 10 mg/kg, 47%, 62% and 0.61.
On the same counts, the results for `CS(=O)(=O)Nc1ccc(Nc2c3ccccc3nc3ccccc23)cc1` are 45 mg/kg, 28%, 107% and 0.
On to `CCCCC(=O)N(c1ccc(Nc2c3ccccc3nc3cc(N)ccc23)cc1)S(C)(=O)=O.Cl`, for which the Activity in series [1] worked out at 1 mg/kg. In addition, the ILS in series [2] is reported as 61%. The Rm in series [3] stood at 0.31.
Turning to `CCCOC(=O)CCC(=O)N(c1ccc(Nc2c3ccccc3nc3c(C)cccc23)c(OC)c1)S(C)(=O)=O`, the Activity in series [1] worked out at 75 mg/kg. Moreover, the Rm in series [3] was determined as 0.75.
Consider `CCCC(=O)N(c1ccc(Nc2c3ccccc3nc3c(C)cccc23)c(OC)c1)S(C)(=O)=O`, for which, in series [1], the Activity was determined as 75 mg/kg. For the same compound, the ILS in series [2] is 52%. Besides, the Rm in series [3] was found to be 0.53.
The corresponding values for `CCCC(=O)N(c1ccc(Nc2c3ccccc3nc3cc([N+](=O)[O-])ccc23)cc1)S(C)(=O)=O` are 50 mg/kg, 52% and 0.27.
`CCN(CC)/N=N/c1ccc2c(Nc3ccc(NS(C)(=O)=O)cc3)c3ccccc3nc2c1.CS(=O)(=O)O`: the Activity in series [1] stood at 25 mg/kg. Besides, the ILS in series [4] was found to be 28%; in series [2], 96%.
Regarding `CCN(CC)/N=N/c1ccc2c(Nc3ccc(NS(C)(=O)=O)cc3)c3ccccc3nc2c1`, the Rm in series [3] is on record as 0.49.
For the compound `CCCCCCCCC(=O)N(c1ccc(Nc2c3ccccc3nc3ccccc23)cc1)S(C)(=O)=O.Cl`, the Activity in series [1] was determined as 400 mg/kg. Besides, the ILS in series [2] stood at 31%. The compound further registered a Rm in series [3] of 0.74.
On to `CCCC(=O)N(c1ccc(Nc2c3ccccc3nc3ccccc23)cc1)S(C)(=O)=O.Cl`, for which the Activity in series [1] turned out to be 400 mg/kg. Further, the ILS in series [2] was 31%. In series [3], this compound registered a Rm of 0.28.
On to `Br.CCC(=O)N(c1ccc(Nc2c3ccccc3nc3cc(N)ccc23)cc1)S(C)(=O)=O`, for which the Activity in series [1] came to 2 mg/kg. In addition, in series [2], the ILS came to 49%. For the same compound, the Rm in series [3] is -0.04.
Turning to `CC(C)(C)C(=O)N(c1ccc(Nc2c3ccccc3nc3ccccc23)cc1)S(C)(=O)=O.Cl`, in series [1], the Activity stood at 250 mg/kg. In addition, the ILS in series [2] turned out to be 47%. This compound also came in with a Rm in series [3] of 0.31.
Take `CCOC(=O)CCC(=O)N(c1ccc(Nc2c3ccccc3nc3c(C)cccc23)c(OC)c1)S(C)(=O)=O.CS(=O)(=O)O`: the Activity in series [1] came out at 13.3 mg/kg. For the same compound, the ILS in series [2] is 40%.
Regarding `CCCCCCCCC(=O)N(c1ccc(Nc2c3ccccc3nc3cc(N)ccc23)cc1)S(C)(=O)=O.Cl`, the Activity in series [1] was determined as 2.5 mg/kg. The ILS in series [2] came to 64%. The compound also registered a Rm in series [3] of 0.59.
On the same counts, the results for `CCCC(=O)N(c1ccc(Nc2c3ccccc3nc3cc(N)ccc23)cc1)S(C)(=O)=O.Cl` are 1 mg/kg, 53% and 0.13.
On the same counts, the results for `CCCCCC(=O)N(c1ccc(Nc2c3ccccc3nc3c(C)cccc23)c(OC)c1)S(C)(=O)=O` are 66 mg/kg, 39% and 0.79.
